Source: PubChem BioAssay (several laboratories)
p47phox inh: p47phox/p22phox peptide binding inhibitors, primary screen, biochemical, uHTS, NADPH oxidase regulatory subunit | Neutrophil cytosol factor 1 (Homo sapiens), P14598 | fluorescence polarization, 2 h | inhibition, % at 24.7 µM | 220,000 tested, 0.53% active | AID 1274, 2008;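 active means inhibition above about 30%, limit read from the data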;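 further: 0% = p47phox with labelled peptide and 100% = labelled peptide alone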
PKD1 kinase inh: inhibitors of human PKD1 kinase, biochemical, fluorescence polarization | Serine/threonine-protein kinase D1 (Homo sapiens), Q15139 | PKD1 kinase fluorescence polarization assay | inhibition, % (test concentration not listed) | 200,000 tested, 0.056% active | AID 797, 2007; in the data active means inhibition above about 50%
Target sequence (Q15139 whole entry, looked up): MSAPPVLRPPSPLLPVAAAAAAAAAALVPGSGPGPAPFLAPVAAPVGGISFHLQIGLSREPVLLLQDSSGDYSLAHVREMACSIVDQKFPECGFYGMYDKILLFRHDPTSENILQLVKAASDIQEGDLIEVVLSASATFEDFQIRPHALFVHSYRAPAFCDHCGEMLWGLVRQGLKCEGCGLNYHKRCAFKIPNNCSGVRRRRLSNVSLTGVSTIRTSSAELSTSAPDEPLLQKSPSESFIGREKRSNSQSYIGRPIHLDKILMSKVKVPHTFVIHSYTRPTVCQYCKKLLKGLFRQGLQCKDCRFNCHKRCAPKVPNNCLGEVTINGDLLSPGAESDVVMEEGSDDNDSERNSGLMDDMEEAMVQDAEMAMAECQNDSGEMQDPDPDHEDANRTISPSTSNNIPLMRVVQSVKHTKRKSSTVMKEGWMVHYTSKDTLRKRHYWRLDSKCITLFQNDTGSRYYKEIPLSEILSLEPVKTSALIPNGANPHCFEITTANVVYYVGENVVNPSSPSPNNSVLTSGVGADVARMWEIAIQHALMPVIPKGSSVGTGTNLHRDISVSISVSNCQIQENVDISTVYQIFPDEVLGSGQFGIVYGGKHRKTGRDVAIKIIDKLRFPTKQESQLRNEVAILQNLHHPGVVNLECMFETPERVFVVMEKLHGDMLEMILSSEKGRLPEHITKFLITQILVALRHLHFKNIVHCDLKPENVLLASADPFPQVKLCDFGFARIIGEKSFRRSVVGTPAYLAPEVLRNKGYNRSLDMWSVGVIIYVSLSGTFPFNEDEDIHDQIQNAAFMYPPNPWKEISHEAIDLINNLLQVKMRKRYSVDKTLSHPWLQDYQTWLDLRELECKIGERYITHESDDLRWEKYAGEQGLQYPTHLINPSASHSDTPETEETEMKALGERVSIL
PHOSPHO1 block: PubChem AID 1565; Phosphoethanolamine/phosphocholine phosphatase (Homo sapiens), Q8TCT1; recombinant PHOSPHO1, absorbance phosphatase assay; inhibition, % at 13.3 µM; 290,000 tested, 1.1% active; in the data active means inhibition above about 60%
ABCG2 block: ABCG2 efflux pump inhibitors, primary screen, multiplex with ABCB1, IgMXP3 cells, flow cytometry. JC-1 efflux. inhibition, % at 6.6 µM. 190,000 tested, 0.1% active. AID 1325, 2008;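 active means inhibition above 80%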;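 further: 0% = DMSO and 100% = nicardipine control wells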
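Assay system – ABCG2 IgMXP3 and barcoded ABCB1 CCRF-Adr cell mix · Input – 3 million cells/mL in well · Reagent – JC-1 fluorescent substrate · Compound – single test compound dose, 6.6 µM final · Timing – 10 min exposure at 25 °C with rotation, no wash · Detection – flow cytometry of retained JC-1 fluorescence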
HSV augment: enhancers of HSV replication in host cells, fold increase, host cell viability; 220,000 tested, 0.005% active; HSV replication augmentation in cells; maximum fold increase; in the data active means maximum fold increase above about 1.5; inconclusive means no clear call, values can overlap the other calls; tested in PC3 cells
ABCB1 inh: ABCB1 efflux pump inhibitors, primary screen, cell-based, multiplex, flow cytometry, ABCG2 counter-screen; ATP-dependent translocase ABCB1 (Homo sapiens), P08183; CCRF-Adr cells, JC-1 efflux; inhibition, % at 6.6 µM; 190,000 tested, 0.067% active; in the data active means inhibition above about 40%;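 further: 0% = vehicle and 100% = reference inhibitor; higher value means more JC-1 retained so stronger ABCB1 efflux block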
An asterisk follows results filed as active. Most compounds without a hit are left out; they make up all but 1.6% or so of the library.

Screening CCOC(=O)N1CCN(C(=O)CSc2ccc(-c3ccc(OC)c(OC)c3)nn2)CC1 returned PKD1 kinase inh -3, PHOSPHO1 block 53, ABCG2 block 7, HSV augment inactive and ABCB1 inh 0.
Cc1noc(C)c1COc1cccc(C(=O)NC(C)(C)C)c1 was read as p47phox inh 17, PKD1 kinase inh -14, PHOSPHO1 block 9, ABCG2 block 9, HSV augment inactive and ABCB1 inh 1.
CC1(C)CC(=O)/C(=C\c2cccc([N+](=O)[O-])c2)C(C)(C)N1 was read as p47phox inh -7, PKD1 kinase inh -7, PHOSPHO1 block -10, ABCG2 block 16, HSV augment inactive and ABCB1 inh 1.
For C[C@@]12C(=O)N(c3ccc(C(F)(F)F)cc3)C(=O)N1[C@@H]1c3ccccc3OC[C@@H]1[C@H]2c1ccccc1 the results were PHOSPHO1 block -7.
Screening O=C1CC(=O)NC(SCC(=O)Nc2ccccc2[N+](=O)[O-])=N1 returned PHOSPHO1 block 14.
`CCOC(=O)N1CCC(n2c(SCC(=O)c3ccccc3)nc3ccsc3c2=O)CC1` gave p47phox inh 3, PKD1 kinase inh 5, PHOSPHO1 block 10, ABCG2 block 5, HSV augment inactive and ABCB1 inh 1.
`O=c1c2ccccc2sn1-c1ccc(S(=O)(=O)N2CCCCC2)cc1` gave PKD1 kinase inh -6 and HSV augment inactive.
CSc1ccccc1NC(=O)c1cc(-c2cccnc2)nc2ccc(Br)cc12 was read as p47phox inh 31*, PKD1 kinase inh -5, PHOSPHO1 block 25, ABCG2 block 11, HSV augment inactive and ABCB1 inh 7.
`C#CCOCCOCCOCCNc1nc(N2CCN(C(=O)[C@H](CCCCN)n3cc([C@@H](N)CO)nn3)CC2)nc(N2CCN(C(=O)[C@H](Cc3cc4ccccc4[nH]3)n3cc([C@@H](N)CC(C)C)nn3)CC2)n1` gave PKD1 kinase inh -4, PHOSPHO1 block 9, ABCG2 block 0 and ABCB1 inh 0.
CCN(CC(=O)NCc1ccc(F)cc1)C(=O)c1ccc(COc2ccccc2)cc1 was read as PHOSPHO1 block 31.
CCOc1cc(CNCC(C)C)c(Cl)cc1OCC(=O)Nc1ccccc1 was read as p47phox inh -3, PKD1 kinase inh -8, PHOSPHO1 block 18, ABCG2 block 17, HSV augment inactive and ABCB1 inh 1.
For CCOC(=O)C1=C(CSc2nc(-c3ccncc3)ccc2C#N)OC(N)=C(C#N)C1c1cccnc1 (stereo not drawn) the results were p47phox inh -10, PKD1 kinase inh 1, PHOSPHO1 block 61*, ABCG2 block 4, HSV augment inactive and ABCB1 inh 0.
For C=CCn1c(-c2cccn(Cc3ccc(Cl)cc3)c2=O)n[nH]c1=S the results were p47phox inh -3, PKD1 kinase inh -4, PHOSPHO1 block 99*, ABCG2 block -1, HSV augment inactive and ABCB1 inh 0.
`Cc1cccc(Nc2n[nH]c(=S)s2)c1C` gave p47phox inh 19, PKD1 kinase inh -5, PHOSPHO1 block 100*, ABCG2 block 0, HSV augment inactive and ABCB1 inh 0.
CCOC(=O)COc1ccc(S(=O)(=O)NCC2CCCO2)cc1 (stereo not drawn) was read as p47phox inh -14, PKD1 kinase inh -4, PHOSPHO1 block 197*, ABCG2 block 2, HSV augment inactive and ABCB1 inh 1.
Cc1ccc2cc(C(c3nnnn3C(C)(C)C)N3CCCC3)c(=O)[nH]c2c1C (stereo not drawn) was read as PHOSPHO1 block 94*.
CCOc1cc(/C=C2/NC(=O)NC2=O)cc(Br)c1OCc1ccc(C(=O)O)cc1 was read as p47phox inh -17, PKD1 kinase inh 4, PHOSPHO1 block 86*, ABCG2 block 2, HSV augment inactive and ABCB1 inh 1.
For CCOc1ccc(N/C=C/C(=O)c2ccccc2)c([N+](=O)[O-])c1 the results were p47phox inh 31*, PKD1 kinase inh -11, PHOSPHO1 block 16, ABCG2 block 42 and ABCB1 inh 1.
`CN(C)CC(C)(C)CN=Cc1c(O)[nH]c2ccccc12` gave p47phox inh 88*, PHOSPHO1 block 2 and HSV augment inactive.
Screening O=C(NCCOC(=O)c1cccs1)c1cccnc1 returned p47phox inh -7, PKD1 kinase inh -1, PHOSPHO1 block 7, ABCG2 block 0, HSV augment inactive and ABCB1 inh 0.
COc1cnn(-c2ccc(Br)cc2)c(=O)c1SCc1ccccc1 was read as p47phox inh -20, PKD1 kinase inh -10, PHOSPHO1 block 12, ABCG2 block 14, HSV augment inactive and ABCB1 inh 1.
COc1ccc(C(=O)CSc2nnc(COc3ccc(C#N)cc3)n2-c2ccccc2)cc1 was read as p47phox inh -3, PKD1 kinase inh -12, PHOSPHO1 block 35, ABCG2 block 2, HSV augment inactive and ABCB1 inh 1.
For O=C(O)C1Sc2[nH]c(=O)sc2C2c3cc(Cl)ccc3OC(=O)C12 (stereo not drawn) the results were p47phox inh -13, PKD1 kinase inh 3, PHOSPHO1 block 89*, ABCG2 block 0, HSV augment inactive and ABCB1 inh 0.
`COc1ccc(C(=O)OCC(=O)c2ccccc2)cc1S(=O)(=O)N1CCOCC1` gave p47phox inh 0, PKD1 kinase inh -3, PHOSPHO1 block 5, ABCG2 block 2, HSV augment inactive and ABCB1 inh 0.
Screening O=C(NCCc1ccc(Cl)cc1)Nc1ccc(F)cc1 returned p47phox inh -12, PKD1 kinase inh -2, PHOSPHO1 block 12, ABCG2 block 3, HSV augment inactive and ABCB1 inh 1.
`Cc1ccc(NC(=O)CN(C)C2CCCCC2)cc1Br` gave p47phox inh -7, PKD1 kinase inh -5, PHOSPHO1 block -1, ABCG2 block -1, HSV augment inactive and ABCB1 inh 0.
`CCn1c(COc2ccccc2)nnc1SCC(=O)c1cccc([N+](=O)[O-])c1` gave p47phox inh -4, PKD1 kinase inh 8, PHOSPHO1 block -57, ABCG2 block 2, HSV augment inactive and ABCB1 inh 1.
For CCOc1ccccc1NC(=O)c1ccc2c(=O)n3c(nc2c1)CCCCC3 the results were PHOSPHO1 block 75*.
Screening Cc1cc(C(=O)CSc2nc3ccc(Cl)cc3[nH]2)c(C)n1CC1CCCO1 (stereo not drawn) returned p47phox inh -25, PKD1 kinase inh 14, PHOSPHO1 block 100*, ABCG2 block 0, HSV augment inactive and ABCB1 inh 0.
For CCn1c(SCC(=O)NC2CCCCC2)nnc1C(C)NC(=O)c1ccccc1F (stereo not drawn) the results were PHOSPHO1 block 37.
For Cc1ccc[n+](-c2[nH]c(=O)sc2/C=N/NC(=O)c2ccccc2[O-])c1 the results were p47phox inh -9, PKD1 kinase inh 6, PHOSPHO1 block -24, ABCG2 block 1, HSV augment inactive and ABCB1 inh 0.
Screening Cc1ccc(C2=NNC(C(O)C(O)C(O)CO)S2)cc1 (stereo not drawn) returned p47phox inh -13, PKD1 kinase inh -4, PHOSPHO1 block 84*, ABCG2 block 1, HSV augment inactive and ABCB1 inh 0.
